Compound activity (PubChem)
In the library only some 3.5% were active in any assay of this set; here they are far more common.
MrgX1 allo act: human MrgX1 positive allosteric modulation, primary screen. B-score at 10 µM. AID 588675. MrgX1-HEK293, Fluo-4 calcium flux, FDSS; active compounds read high. 310,000 tested, 0.63% active;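 active = plate-corrected calcium response at least 3 library SD above typical, normal starting fluorescence, not activating the receptor alone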;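 note: compound read alongside a low EC10 to EC30 dose of BAM8-22 agonist; peak minus trough fluorescence over baseline measured at the second addition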
Target sequence (Q96LB2 whole entry, looked up): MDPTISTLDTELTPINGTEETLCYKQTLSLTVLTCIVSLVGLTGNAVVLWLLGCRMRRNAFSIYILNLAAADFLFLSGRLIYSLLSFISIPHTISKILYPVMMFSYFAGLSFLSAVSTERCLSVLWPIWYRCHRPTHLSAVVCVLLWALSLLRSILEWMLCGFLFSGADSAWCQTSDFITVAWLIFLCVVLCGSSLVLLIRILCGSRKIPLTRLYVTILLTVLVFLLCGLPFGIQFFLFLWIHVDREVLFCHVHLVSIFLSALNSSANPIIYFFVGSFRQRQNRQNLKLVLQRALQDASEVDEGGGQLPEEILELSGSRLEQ
MrgX1 antagonist: blocks BAM8-22 activation of human MrgX1 receptor. Q96LB2. MRGX1-HEK293 calcium flux, Fluo-4, BAM8-22 antagonism; active compounds read low. B-score at 10 µM. 310,000 tested, 1.3% active. AID 588676;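 active = calcium-response B-score plate-corrected more than 3 library SD below zero, starting fluorescence within 5 deviations, no agonist response on first addition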;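 note: peak minus trough fluorescence over baseline after final BAM8-22 challenge near maximal dose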
RGS4 block: human RGS4 inhibition | HEK293 M3R/RGS4 inducible, Fluo-4 calcium flux; active compounds read high; triggered by carbachol at its EC20 | B-score at 10 µM | 310,000 tested, 0.45% active | AID 463165;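 active = B-score, a plate-corrected calcium signal, over three deviations above library mean, with baseline fluorescence within five deviations of library mean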;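 note: RGS4 expression induced by doxycycline in cells with stable M3 receptor; B-score is computed from the integrated fluorescence ratio over baseline after carbachol; higher B-score means a larger calcium signal and so more RGS4 inhibition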
Target sequence (P49798 whole entry, looked up): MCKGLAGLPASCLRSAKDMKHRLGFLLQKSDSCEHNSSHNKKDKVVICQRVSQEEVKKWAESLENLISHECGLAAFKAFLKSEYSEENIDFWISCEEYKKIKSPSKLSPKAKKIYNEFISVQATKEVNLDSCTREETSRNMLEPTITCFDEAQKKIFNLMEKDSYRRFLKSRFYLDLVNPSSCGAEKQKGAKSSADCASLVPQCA
RGS4 act: RGS4 potentiation or activation. B-score at 10 µM. 310,000 tested, 0.92% active. HEK293 M3R/inducible RGS4, carbachol calcium flux Fluo4; active compounds read low;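 active = B-score of the integrated calcium signal more than 4 SD below the library mean, with starting fluorescence not abnormally high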;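 note: negative B-score means reduced calcium response which marks RGS4 activation or potentiation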
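Material: Inducible-RGS4 HEK293 cells carrying M3 receptor; also added: carbachol at ECmax as muscarinic agonist stimulus; incubation: compound preincubation 20 min at room temperature before agonist; signal: Fluo4-AM (2 µM) calcium-flux fluorescence, kinetic read; measure: integrated calcium ratio converted to B score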
MrgX1 agonist: human MrgX1 receptor agonism, primary screen; MrgX1-HEK293 cells, Fluo-4 calcium fluorescence, agonist mode; active compounds read high; B-score at 10 µM; 310,000 tested, 0.44% active; AID 588627;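 active = calcium response B-score plate-corrected fluorescence ratio at least 3 library SD, with starting fluorescence B-score inside 5 SD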
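System: HEK293 cells stably expressing human MrgX1 receptor; Dosing: test compound in the initial addition of three; Schedule: overnight plating, then 30 min 37 °C plus 30 min room-temperature dye loading; Detection: kinetic calcium dye fluorescence, Fluo-4 NW; Controls: per-plate positive and negative controls for Z′ factor.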
MrgX1 allo conf: confirmation of human MrgX1 receptor positive allosteric modulators. shares compounds with MrgX1 allo act. MrgX1-HEK293, Fluo-4 calcium fluorescence, FDSS. activation (ratio percentage), % at 10 µM. 1,200 tested, 13% active;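 active = ratio at least 3 SD above the weak peptide control, stable starting fluorescence, no direct agonism earlier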;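 note: compound followed by low BAM8-22 agonist challenge near EC20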
HEK293 Ca flux: counter-screen for MrgX1 antagonists: effect in parental HEK293 cells. shares compounds with MrgX1 antagonist. Fluo-4 calcium fluorescence, FDSS. fluorescence ratio F(max-min)/F0 at 10 µM. 4,000 tested, 2% active. AID 624111;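 active = duplicate-averaged calcium fluorescence ratio at least three times the standard deviation of buffer wells, a nonspecific response in parental cells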
HEK293 Ca counter: MrgX1 allosteric activator counter-screen hit in parental HEK293 cells; shares compounds with MrgX1 antagonist; parental HEK293 calcium flux, Fluo-4 fluorescence ratio; active compounds read high; fluorescence ratio F(max-min)/F0 at 10 µM; 4,000 tested, 0.4% active;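 active = calcium fluorescence ratio, averaged over duplicates, at least 3 SD of the buffer-well ratio, meaning a nonspecific response in receptor-free cells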;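 note: untransfected parental HEK293 lacking MrgX1 used as counterscreen for MrgX1 allosteric activators; fluorescence change taken during the second addition on a kinetic imager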
HEK293 Ca cntr2: MrgX1 activator counter-screen hit in parental HEK293 cells; AID 624115; 4,000 tested, 8.7% active; Fluo-4 calcium fluorescence (FDSS); active compounds read high; shares compounds with MrgX1 antagonist; fluorescence ratio F(max-min)/F0 at 10 µM;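 active = calcium fluorescence ratio at least three times the spread of buffer wells, meaning a non-specific response in parental cells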
Hits are given with their value; i = inactive; nt = not tested or not shown.

SMILES | MrgX1 allo act | MrgX1 antagonist | RGS4 block | RGS4 act | MrgX1 agonist | MrgX1 allo conf | HEK293 Ca flux | HEK293 Ca counter | HEK293 Ca cntr2
CCCNC(=O)Nc1ccsc1C(=O)OC | i | i | i | i | i | nt | nt | nt | nt
CN(c1ccccc1)S(=O)(=O)c1cccc(NC(=O)CC(C)(C)C)c1 | i | i | i | i | i | nt | nt | nt | nt
CCc1cccc(OCC(=O)Nc2ccccc2N2CCCC2)c1 | 19 | i | i | i | i | i | i | i | i
O=C(NCCCNC(=O)c1ccc(-c2cc(Cl)ccc2Cl)o1)c1cnccn1 | 18 | i | i | i | i | 20% | i | i | i
OCc1cn(-c2ccccc2)nc1-c1ccc2c(c1)OCCO2 | 39 | i | i | i | i | 21% | i | i | i
N#CC1=C(N)OC2=C(C(=O)CCC2)C1c1ccccc1 (stereo unspecified) | i | i | i | i | i | nt | nt | nt | nt
Cc1ccccc1NS(=O)(=O)c1ccc(NC(=O)c2ccco2)cc1 | 11 | i | i | i | i | i | i | i | i
Nc1nnc(CSCc2ccc(F)cc2)s1 | i | i | i | i | i | nt | nt | nt | nt
CC(C)(C)c1ccc(-n2ncc3c2CCCC3NC(=O)CN2CCCC2=O)cc1 (stereo unspecified) | 13 | i | i | i | i | i | i | i | i
O=C1CCCN1CCCNS(=O)(=O)c1ccc(Br)cc1 | i | i | i | i | i | nt | nt | nt | nt
CCCCCOC(=O)c1ccc(OC(=O)c2cncc(Br)c2)cc1 | i | i | i | i | i | nt | nt | nt | nt
Cc1ccc(S(=O)(=O)N2CCOCC2)cc1NC(=O)COC(=O)c1cc(=O)[nH]c2ccccc12 | 9.8 | i | i | i | i | i | i | i | i
N=c1sccn1CC(=O)N1N=C(c2ccc(Cl)cc2)CC1c1ccco1 (stereo unspecified) | 21 | i | i | i | i | i | i | i | i
Cc1csc(N(C(=O)Cc2ccccc2F)c2ccccc2)n1 | i | i | i | i | i | nt | nt | nt | nt
N#CC1=C(N)Oc2cc(O)c(Cl)cc2C1c1ccccc1F (stereo unspecified) | i | i | i | i | i | nt | nt | nt | nt
Cc1nc(Oc2ccccc2)c2oc3ccccc3c2n1 | 34 | i | i | i | i | 25% | i | i | i
COc1ccccc1N(CC(=O)NCCSCc1ccccc1)S(C)(=O)=O | i | i | i | i | i | nt | nt | nt | nt
N/C(Cc1ccc(Cl)cc1)=N\OC(=O)C1CCCCC1 | i | i | i | i | i | nt | nt | nt | nt
c1ccc2c(CCNc3ncnc4nc[nH]c34)c[nH]c2c1 | 7 | i | i | i | i | 9.4% | i | i | i
Cc1cc(N2CCCCC2)nc2ccccc12 | i | i | i | i | i | nt | nt | nt | nt
CCOc1cc(/C=N/N=C(N)N)ccc1OCc1ccc(Cl)cc1 | i | i | i | i | i | nt | nt | nt | nt
COc1ccc(S(=O)(=O)N2CCCCCC2)cc1C(=O)Nc1ccccn1 | i | i | i | i | i | nt | nt | nt | nt
CCn1c(SCC(=O)c2ccccc2)nnc1-c1cccs1 | i | i | i | i | i | nt | nt | nt | nt
COc1ccccc1C(=O)N/C(=C/c1ccc(Br)cc1)C(=O)NCC(=O)O | i | i | i | i | i | nt | nt | nt | nt
O=C(CCc1ccccc1)NC(=S)Nc1cccc(Br)c1 | 8.95 | i | i | i | i | i | i | i | i
SMILES | MrgX1 allo act | MrgX1 antagonist | RGS4 block | RGS4 act | MrgX1 agonist | MrgX1 allo conf | HEK293 Ca flux | HEK293 Ca counter | HEK293 Ca cntr2
CCOc1ccc(-c2[nH]ncc2-c2ccc(OC)c(OC)c2)c(O)c1 | 18 | i | nt | nt | i | i | i | i | i
CC1CCCN(c2c([N+](=O)[O-])cc(C(=O)O)cc2[N+](=O)[O-])C1 (stereo unspecified) | i | i | i | i | i | nt | nt | nt | nt
c1ccc(Sc2ncnc3c2oc2ccccc23)cc1 | 12 | i | i | i | i | 22% | i | i | i
CCNc1nc2[nH]c(=O)c3c(c2s1)OC(N)=C(C#N)C3c1ccc(C)cc1 (stereo unspecified) | 16 | i | i | i | i | i | i | i | 51
CC(=O)c1sc(N2CCOCC2)nc1-c1ccccc1 | 12 | i | i | i | i | i | i | i | i
O=C(COC(=O)c1ccc(S(=O)(=O)NCc2ccco2)cc1)Nc1ccc(Cl)cn1 | 8.1 | i | i | i | i | i | i | i | i
CC12CCC(C(=O)Nc3ccc(SC(F)F)cc3)(CC1=O)C2(C)C (stereo unspecified) | 6.7 | i | i | i | i | i | i | i | i
COC(=O)c1ccccc1NC(=S)NC(=O)C1CCCCC1 | 7.5 | i | i | i | i | i | i | i | i
CC(=O)N(CCC1(c2ccc(C)cc2)CCOC(C(C)C)C1)Cc1ccco1 (stereo unspecified) | 10 | i | i | i | i | i | i | i | i
COc1ccccc1-c1nc2ccccc2nc1-c1ccccc1 | 9 | i | i | i | i | i | i | 51 | i
O=C(NC1CCCCC1)C(c1ccc2ncccc2c1)N(Cc1ccc(F)cc1)C(=O)c1cccs1 (stereo unspecified) | i | i | i | i | i | nt | nt | nt | nt
CCC(Sc1nc2ccccc2c(=O)n1CCN1CCOCC1)C(=O)NCc1cccnc1 (stereo unspecified) | 6.6 | i | i | i | i | i | i | i | 47
CC(=O)c1c(C)[nH]c(C(=O)CSc2nnc(C)s2)c1C | i | i | i | i | i | nt | nt | nt | nt
CCOCCCn1c(SCC(=O)Nc2oc(C)c3c(C)n[nH]c(=O)c23)nnc1-c1ccncc1 | i | i | i | i | i | nt | nt | nt | nt
CN1/C(=C/C2CC(=O)NC2=O)C(C)(C)c2ccccc21 (stereo unspecified) | 7 | i | nt | nt | i | i | i | i | i
CCN(CC(=O)NC(C)C)C(=O)C(CCSC)NC(=O)c1ccccc1OC (stereo unspecified) | i | i | i | i | i | nt | nt | nt | nt
CN(C)c1ccc(/C=N\NC(=O)c2cccc3cc[nH]c23)cc1 | i | i | i | i | i | nt | nt | nt | nt
CCOC(=O)N1CCN(S(=O)(=O)c2ccc(C(=O)N(CCCN(C)C)c3nc4ccc(Cl)cc4s3)cc2)CC1 | i | i | i | i | i | nt | nt | nt | nt
COC(=O)C1Cc2ccccc2CN1C(=O)CCl (stereo unspecified) | 8.14 | i | i | i | i | i | i | i | i
O=C(O)c1cccc(N2C(=O)c3ccc(C(=O)c4cccc([N+](=O)[O-])c4)cc3C2=O)c1 | i | i | i | i | i | nt | nt | nt | nt
CC(=O)c1ccc(NC(=O)Nc2ccc3c(c2)nc(C)n3C)cc1 | 8.8 | i | i | i | i | i | i | i | i
Cc1ccccc1N1C(=O)C2C3CCC(O3)C2C1=O (stereo unspecified) | 19 | i | i | i | i | i | i | i | i
COc1ccc(Cl)cc1N(CC(=O)Nc1cccc(SC)c1)S(C)(=O)=O | 8.3 | i | i | i | i | i | i | i | i
